Measured values taken from ChEMBL document CHEMBL3877272, “Synthesis and anti-mitotic activity of 6,7-dihydro-4H-isothiazolo[4,5-b]pyridin-5-ones: In vivo and cell-based studies” (Eur J Med Chem, 2017).

How the values were obtained:
[1] = tested on: Paracentrotus lividus; test: Antimitotic activity in sea urchin embryo assessed as cleavage alteration exposed 8 to 15 mins after fertilization 45 to 55 mins before first mitotic cycle completion measured at 2.5 to 5.5 hrs post dose; assay type: functional
Procedure, shortened: (§1)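 Paracentrotus lividus eggs, fertilized in filtered seawater, cultured as monolayer (up to 2000 embryos/mL) at room temperature. Exposed 8–15 min post-fertilization to 2-fold decreasing concentrations (DMSO stock diluted in EtOH; final DMSO ≤0.05%, EtOH ≤1%). Cleavage alteration scored at 8-cell, arrest at early blastula stage (2.5–5.5 h). Effective threshold concentration reported; duplicate measurements.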

[2] = tested on: Paracentrotus lividus; test: Antimitotic activity in sea urchin embryo assessed as cleavage arrest exposed 8 to 15 mins after fertilization 45 to 55 mins before first mitotic cycle completion measured at 2.5 to 5.5 hrs post dose; assay type: functional; procedure, shortened: as §1
[3] = tested on: Paracentrotus lividus; test: Antimitotic activity in sea urchin free-swimming blastulae assessed as microtubule destabilization by measuring embryo spinning exposed 8 to 10 hrs after fertilization measured after 15 mins to 20 hrs; assay type: functional, Blastula
Procedure, shortened: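 Free-swimming P. lividus blastulae just after hatching (8–10 h post-fertilization) from same culture, exposed in seawater to 2-fold decreasing concentrations (DMSO stock diluted in EtOH). Settling to well bottom with rapid spinning around animal-vegetal axis scored by light microscopy over 15 min–20 h. Effective threshold concentration; duplicate measurements.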

[4] = Antiproliferative activity against human NCI60 cells at 10 uM after 48 hrs by SRB assay relative to control; assay type: functional; conditions: NCI60, 48 h, read-out: GI
[5] = Antiproliferative activity against human NCI60 cells measured after 48 hrs by SRB assay; assay type: functional; conditions: NCI60, 48 h
[6] = Antiproliferative activity against human OVCAR8 cells measured after 3 to 4 days by Celltiter-Glo luminescent cell viability assay; assay type: functional; conditions: OVCAR-8
[7] = Antiproliferative activity against human NCI/ADR-RES cells measured after 3 to 4 days by Celltiter-Glo luminescent cell viability assay; assay type: functional
[8] = Antiproliferative activity against human Caov3 cells measured after 96 hrs by Celltiter-Glo assay; assay type: functional, cell-based; conditions: Caov-3, 96 h
Procedure, shortened: (§2)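 Cells plated 24 h, then treated 96 h with 0.1% DMSO or concentrations […]; growth by CellTiter-Glo luminescence, normalized to DMSO control; IC50 from dose–response curves by logistic nonlinear regression; mean of three independent experiments.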

[9] = Antiproliferative activity against human TOV112D cells measured after 96 hrs by Celltiter-Glo assay; assay type: functional, cell-based; procedure, shortened: as §2
[10] = Antiproliferative activity against human MDA-MB-231 cells measured after 96 hrs by Celltiter-Glo assay; assay type: functional, cell-based; conditions: MDA-MB-231, 96 h; procedure, shortened: as §2
[11] = Antiproliferative activity against human MDA-MB-468 cells measured after 96 hrs by Celltiter-Glo assay; assay type: functional, cell-based; conditions: MDA-MB-468, 96 h; procedure, shortened: as §2
[12] = Antiproliferative activity against human MDA-MB-468 cells measured after 48 hrs by SRB assay; assay type: functional, cell-based; conditions: MDA-MB-468, 48 h
[13] = Antiproliferative activity against human MDA-MB-435 cells measured after 96 hrs by Celltiter-Glo assay; assay type: functional, cell-based; conditions: MDA-MB-435, 96 h; procedure, shortened: as §2
[14] = Antiproliferative activity against human MDA-MB-435 cells measured after 48 hrs by SRB assay; assay type: functional, cell-based; conditions: MDA-MB-435, 48 h
[15] = Antiproliferative activity against human NCI-H1975 cells measured after 96 hrs by Celltiter-Glo assay; assay type: functional, cell-based; conditions: NCI-H1975, 96 h; procedure, shortened: as §2
[16] = Antiproliferative activity against human MDA-MB-DYT2 cells measured after 96 hrs by Celltiter-Glo assay; assay type: functional, cell-based; procedure, shortened: as §2
[17] = Solubility in seawater assessed as micro-crystal formation at 4 uM by light microscopy; assay type: physicochemical
Procedure, shortened: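 Compound from 10 mM DMSO stock diluted 10-fold in 96% EtOH, added to seawater with sea urchin embryos; microcrystal formation checked by light microscopy.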

SMILES | EC [1] | EC [2] | EC [3] | inhibition of growth at 10 µM [4] | GI50 [5] | GI50 [6] | GI50 [7] | IC50 [8] | IC50 [9] | IC50 [10] | IC50 [11] | IC50 [12] | IC50 [13] | IC50 [14] | IC50 [15] | IC50 [16] | solubility [17]
COc1ccc(-c2nsc3c2NC(=O)CC3c2cc(OC)c(O)c(O)c2OC)cc1 (stereo unspecified) | 1 µM | 2 µM | >5 µM |  |  |  |  |  |  |  |  |  |  |  |  |  | 
COc1ccc(C2CC(=O)Nc3c(-c4cccc(F)c4)nsc32)cc1 (stereo unspecified) | 2 µM | >4 µM | >4 µM | 5.3% |  |  |  |  |  |  |  |  |  |  |  |  | 
COc1ccc(-c2nsc3c2NC(=O)CC3c2ccc(F)cc2)cc1 (stereo unspecified) | 0.01 µM | 0.05 µM | 0.1 µM |  | 3020 nM | 4010 nM | 2110 nM | > 2000 nM | > 2000 nM | > 2000 nM | 1850 nM | 2350 nM | 1820 nM | 440 nM | > 2000 nM | > 2000 nM | 
COc1ccc(-c2nsc3c2NC(=O)CC3c2cccc(F)c2)cc1 (stereo unspecified) | 0.01 µM | 0.05 µM | 0.2 µM |  | 4900 nM | 7540 nM | 2960 nM | > 2000 nM | > 2000 nM | > 2000 nM | 1410 nM | 1940 nM | 1410 nM | 827 nM | > 2000 nM | > 2000 nM | 
O=C1CC(c2ccsc2)c2snc(-c3ccc(F)cc3)c2N1 (stereo unspecified) | 0.05 µM | 0.2 µM | 4 µM |  |  |  |  |  |  |  |  |  |  |  |  |  | 
COc1cc(C2CC(=O)Nc3c(-c4cccc(F)c4)nsc32)c(OC)c2c1OCO2 (stereo unspecified) | >4 µM | >4 µM | >4 µM |  |  |  |  |  |  |  |  |  |  |  |  |  | 
COc1ccc(C2CC(=O)Nc3c(-c4ccc(F)cc4)nsc32)cc1 (stereo unspecified) | 2 µM | >4 µM | >4 µM | 6.2% |  |  |  |  |  |  |  |  |  |  |  |  | 
O=C1CC(c2ccc3c(c2)OCO3)c2snc(-c3ccc(F)cc3)c2N1 (stereo unspecified) | 1 µM | >4 µM | >4 µM | 11.7% |  |  |  |  |  |  |  |  |  |  |  |  | 
COc1cccc(C2CC(=O)Nc3c(-c4cccc(F)c4)nsc32)c1 (stereo unspecified) | 0.5 µM | 1 to 4 µM | >4 µM | 9.4% |  |  |  |  |  |  |  |  |  |  |  |  | Insoluble
COc1cc(C2CC(=O)Nc3c(-c4ccccc4)nsc32)cc2c1OCO2 (stereo unspecified) | 4 µM | >4 µM | >4 µM | 4.6% |  |  |  |  |  |  |  |  |  |  |  |  | 
O=C1CC(c2ccsc2)c2snc(-c3cccc(F)c3)c2N1 (stereo unspecified) | 0.05 µM | 0.5 µM | 2 µM | 7.8% |  |  |  |  |  |  |  |  |  |  |  |  | 
O=C1CC(c2cccc(F)c2)c2snc(-c3cccc(F)c3)c2N1 (stereo unspecified) | 1 µM | >4 µM | >4 µM | 6.4% |  |  |  |  |  |  |  |  |  |  |  |  | 
COc1cc(C2CC(=O)Nc3c(-c4cccc(F)c4)nsc32)cc2c1OCO2 (stereo unspecified) | 4 µM | >4 µM | >4 µM | 4.4% |  |  |  |  |  |  |  |  |  |  |  |  | 
COc1ccc(-c2nsc3c2NC(=O)CC3c2cc(OC)c3c(c2OC)OCO3)cc1 (stereo unspecified) | 0.05 µM | 0.2 µM | 1 µM |  |  |  |  |  |  |  |  |  |  |  |  |  | 
O=C1CC(c2cccc(Cl)c2)c2snc(-c3cccc(F)c3)c2N1 (stereo unspecified) | 1 µM | 4 µM | >4 µM |  |  |  |  |  |  |  |  |  |  |  |  |  | 
O=C1CC(c2cccc(Cl)c2)c2snc(-c3ccc(F)cc3)c2N1 (stereo unspecified) | 1 µM | 4 µM | >4 µM | 15.6% |  |  |  |  |  |  |  |  |  |  |  |  | 
COc1ccc(-c2nsc3c2NC(=O)CC3c2ccc(Cl)cc2)cc1 (stereo unspecified) | 0.1 µM | 0.2 µM | 1 µM | 15.7% |  |  |  |  |  |  |  |  |  |  |  |  | 
COc1ccc(/C=C\c2cc(OC)c(OC)c(OC)c2)cc1OP(=O)([O-])[O-].[Na+].[Na+] [FOSBRETABULIN DISODIUM] | 0.005 µM | 0.01 µM | 0.05 µM |  | 1.7 nM |  |  | 13.1 nM | 30.9 nM | 173 nM |  |  | 8.75 nM |  |  | 60 nM | 
COc1cc(C2CC(=O)Nc3c(-c4ccccc4)nsc32)c(OC)c2c1OCO2 (stereo unspecified) | >4 µM | >4 µM | >4 µM |  |  |  |  |  |  |  |  |  |  |  |  |  | 
COc1ccc(-c2nsc3c2NC(=O)CC3c2cccc(Cl)c2)cc1 (stereo unspecified) | 0.01 µM | 0.1 µM | 0.1 µM |  | 1740 nM | 2920 nM | 562 nM | 1300 nM | 1270 nM | 1620 nM | 752 nM | 174 nM | 792 nM | 749 nM | > 2000 nM | > 2000 nM | 
O=C1CC(c2ccc3c(c2)OCO3)c2snc(-c3cccc(F)c3)c2N1 (stereo unspecified) | 1 µM | 4 µM | >4 µM | 5.2% |  |  |  |  |  |  |  |  |  |  |  |  | 
COc1ccc(-c2nsc3c2NC(=O)CC3c2cccc(Cl)c2)cc1OC (stereo unspecified) | 2 µM | >4 µM | >4 µM | 14% |  |  |  |  |  |  |  |  |  |  |  |  | 
O=C1CC(c2ccsc2)c2snc(-c3ccc(Cl)cc3)c2N1 (stereo unspecified) | 0.01 µM | 0.1 µM | 0.2 µM |  | 1510 nM | 3010 nM | 364 nM | 1080 nM | 1150 nM | 1630 nM |  | 291 nM | 628 nM | 260 nM |  | > 2000 nM | 
COc1ccc(-c2nsc3c2NC(=O)CC3c2ccc3c(c2)OCCO3)cc1 (stereo unspecified) | 0.01 µM | 0.05 µM | 0.5 µM |  | 933 nM | 1410 nM | 367 nM | 833 nM | 659 nM | 1710 nM | 451 nM | 328 nM | 349 nM | 247 nM | 1240 nM | 1360 nM | 
COc1cc(C2CC(=O)Nc3c(-c4ccc(Cl)cc4)nsc32)c(OC)c2c1OCO2 (stereo unspecified) | >4 µM | >4 µM | >4 µM | 7.66% |  |  |  |  |  |  |  |  |  |  |  |  | 
COc1cc(C2CC(=O)Nc3c(-c4ccccc4)nsc32)c(OC)c(O)c1O (stereo unspecified) | >4 µM | >4 µM | >4 µM |  |  |  |  |  |  |  |  |  |  |  |  |  | 
